Data on 32 compounds can be found in ChEMBL document CHEMBL1126243, “A novel class of cardiotonic agents: synthesis and biological evaluation of 5-substituted 3,6-dihydrothiadiazin-2-ones with cyclic AMP phosphodiesterase inhibiting and myofibrillar calcium sensitizing properties” (J Med Chem, 1992).

Assay [1] relates to cardiac myofibrillar ATPase (Canis familiaris). Briefly: Shift induced by 30 uM of compound, of the [Ca2+] concentration required for half-maximal activation of the canine cardiac myofibrillar ATPase. Conditions: Canis lupus familiaris.
Assay [2] concerns the target Phosphodiesterase; PDE3 & PDE4. Briefly: Inhibition of dog left ventricle sarcoplasmic reticulum bound low-Km c-AMP phosphodiesterase. It is filed as protein assay, Canis lupus familiaris. Summed up: (§1)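 SR vesicles from dog left ventricle, isolated on a sucrose gradient after Ca2+ oxalate loading. Radiochemical assay at 30 °C with 1 µM [3H]cAMP, 12 mM Tris-HCl, 0.5 mM MgCl2, 137 mM NaCl and 20 mM glucose; products separated on Dowex after 5'-nucleotidase step. Less than 25% substrate hydrolysed. Triplicates at 10 concentrations (10^-9–10^-4 M), DMSO 1%. IC50 from Hill plot of mean curve over at least 3 preparations.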

Assay [3] can be described thus: Inhibition of dog left ventricle sarcoplasmic reticulum bound low-Km cAMP phosphodiesterase. The arrangement: species or system Canis lupus familiaris. Summed up: as §1
Assay [4] deals with cardiac myofibrillar ATPase (Canis familiaris). Briefly: Shift induced by 100 uM of compound, of the [Ca2+] concentration required for half-maximal activation of the canine cardiac myofibrillar ATPase. The conditions noted are these: Canis lupus familiaris.
The test system is the same in assay [5]. The assay is described as follows: Change in calcium-induced activation of canine cardiac myofibrillar ATPase at 200 uM. Conditions: Canis lupus familiaris.
The subject of assay [6] is Canis familiaris. The assay is described as follows: Peak response for contractility was determined in conscious Dog at the dose of 30 ug/kg by peroral administration and measured as% changes of control. The conditions noted are these: route oral.
In assay [7] the test system is Canis familiaris. The assay is described as follows: Peak response for heart rate was determined in conscious Dog at the dose of 30 ug/kg by peroral administration and measured as% changes of control. The conditions noted are these: route oral.
Assay [8] has as its system cardiac myofibrillar ATPase (Canis familiaris). Briefly: Shift induced by 200 uM of compound, of the [Ca2+] concentration required for half-maximal activation of the canine cardiac myofibrillar ATPase. Conditions: Canis lupus familiaris.
Assay [9] shares this test system. The assay is described as follows: Shift induced by 10 uM of compound, of the [Ca2+] concentration required for half-maximal activation of the canine cardiac myofibrillar ATPase. The conditions noted are these: Canis lupus familiaris.
The test system is the same in assay [10]. Briefly: Shift induced by 3 uM of compound, of the [Ca2+] concentration required for half-maximal activation of the canine cardiac myofibrillar ATPase. The conditions noted are these: Canis lupus familiaris.
Assay [11] shares this test system. The assay is described as follows: Shift induced by 1 uM of compound, of the [Ca2+] concentration required for half-maximal activation of the canine cardiac myofibrillar ATPase. The conditions noted are these: Canis lupus familiaris.
The test system is the same in assay [12]. The assay is described as follows: c[Ca2+] concentration required for half-maximal activation of the cardiac myofibrillar ATPase at 30 uM dose of the compound. Conditions: Canis lupus familiaris.
The test system is the same in assay [13]. Briefly: c[Ca2+] concentration required for half-maximal activation of the cardiac myofibrillar ATPase at 100 uM dose of the compound. Conditions: Canis lupus familiaris.

As usually defined, the IC50 is the concentration that inhibits the measured activity by half.

For `CC1SC(=O)NN=C1c1ccc2c(c1)C1(CC1)C(=O)N2` (stereo not given), in assay [1], the Delta pCa50 is 0.14. The same compound gave an IC50 in assay [2] of 36 nM.
Take `Cc1c(C2=NNC(=O)SC2C)ccc2c1C(C)(C)C(=O)N2` (stereo not given): in assay [1], the Delta pCa50 was -0.07. Moreover, in assay [3], inhibition was half-maximal at 9200 nM (IC50).
Consider `CC1[Se]C(=O)NN=C1c1ccc2c(c1)C(C)(C)C(=O)N2` (stereo not given), for which the Delta pCa50 in assay [4] was 0.3. Also, in assay [2], the IC50 stood at 540 nM.
With `CC1(C)C(=O)Nc2cc3[nH]c(-c4ccncc4)nc3cc21` [ADIBENDAN], the Delta pCa50 in assay [5] turned out to be 0.16. Also, the IC50 in [2] amounted to 520 nM.
Consider `Cc1nc(O)c(N)cc1-c1ccccc1`, for which, in assay [5], the Delta pCa50 was determined as 0.1. Moreover, the IC50 in assay [2] is 18000 nM.
Take `CC1SC(=O)NN=C1c1ccc2c(c1)C1(CCCS1)C(=O)N2` (stereo not given): the Delta pCa50 in assay [1] is 0.37. Further, the concentration for half-maximal inhibition (IC50) in assay [2] was found to be 1400 nM.
`COc1cc([S+](C)[O-])ccc1-c1nc2cccnc2[nH]1` (stereo not given) [SULMAZOLE] came in with an IC50 in assay [3] of 140000 nM.
For the compound `CC1C(=O)Nc2ccc(C3=NNC(=O)SC3)cc21` (stereo not given), the Delta pCa50 in assay [5] was found to be 0.15.
With `CC1CC(=O)NN=C1c1ccc2c(c1)C(C)(C)C(=O)N2` (stereo not given), the Delta pCa50 in assay [4] is -0.09. In [2], this compound gave an IC50 of 240 nM.
On to `Cc1cc(C2=NNC(=O)SC2C)cc2c1NC(=O)C2(C)C` (stereo not given), for which the Delta pCa50 in assay [1] was determined as 0.26. Moreover, the IC50 in assay [3] stood at 240 nM.
In the case of `CSC1C(=O)Nc2ccc(C3=NNC(=O)SC3)cc21` (stereo not given), the Delta pCa50 in assay [5] came to 0.28.
As for `CC1SC(=O)NN=C1c1ccc2c(c1)C(C)(C)OC(=O)N2` (stereo not given), in [1], the Delta pCa50 was determined as 0.15. The Change is on record as 67% in assay [6] and 13% in assay [7].
Consider `CC1SC(=O)NN=C1c1ccc2c(c1)C1(CCCC1)C(=O)N2` (stereo not given), for which the Delta pCa50 in assay [1] was 0.35. The IC50 in [2] was 1100 nM.
As for `Cc1cc2c(cc1C1=NNC(=O)SC1C)C(C)(C)C(=O)N2` (stereo not given), the Delta pCa50 in assay [1] is -0.06. In addition, the IC50 in assay [2] turned out to be 3300 nM.
For `CC1SC(=O)NN=C1c1ccc2c(c1)C(C)(C)NC(=O)N2` (stereo not given), the Delta pCa50 in [1] came to 0.24. Besides, the values for the Change in assay [6] and in [7] were 38% and 9%, respectively.
As to `CC1(C)C(=O)Nc2ccc(C3=NNC(=O)SC3)cc21`, the Delta pCa50 in [5] worked out at 0.16.
`O=C1CCc2cc(C3=NNC(=O)SC3)ccc2N1`: in [1], the Delta pCa50 is 0.
For the compound `CC1NC(=O)NN=C1c1ccc2c(c1)C(C)(C)C(=O)N2` (stereo not given), the Delta pCa50 in assay [4] is -0.04. The IC50 in [2] was 170 nM.
Regarding `CC1(C)C(=O)Nc2ccc(C3=NNC(=O)CC3)cc21`, the Delta pCa50 in [8] was -0.04.
For the compound `CC1SC(=O)NN=C1c1ccc2c(c1)C(C)(C)CC(=O)N2` (stereo not given), in [1], the Delta pCa50 amounted to 0.45. Besides, the values for the Change in [6] and in assay [7] were 21% and 5%, respectively.
For the compound `CSC1(C)C(=O)Nc2ccc(C3=NNC(=O)SC3C)cc21` (stereo not given), the Delta pCa50 in assay [8] was 0.33.
For the compound `CSC1(C)C(=O)Nc2ccc(C3=NNC(=O)CC3C)cc21` (stereo not given), in assay [5], the Delta pCa50 was 0.11.
As to `CC1(C)SC(=O)NN=C1c1ccc2c(c1)C(C)(C)C(=O)N2`, the Delta pCa50 in assay [5] was -0.02. Also, in assay [2], the IC50 came out at 66000 nM.
`O=C1Cc2cc(C3=NNC(=O)SC3)ccc2N1`: the Delta pCa50 in assay [5] was found to be 0.08.
Turning to `CC1OC(=O)NN=C1c1ccc2c(c1)C(C)(C)C(=O)N2` (stereo not given), the Delta pCa50 in assay [4] came to 0.04. The IC50 in assay [2] is 960 nM.
In the case of `CSC1(C)C(=O)Nc2ccc(C3=NNC(=O)CC3)cc21` (stereo not given), in [5], the Delta pCa50 turned out to be 0.07.
Regarding `CC1SC(=O)NN=C1c1ccc2c(c1)C1(SCCS1)C(=O)N2` (stereo not given), the Delta pCa50 in [1] stood at 0.57. Besides, the IC50 in [3] is 350 nM.
In the case of `CC1SC(=O)NN=C1c1ccc2c(c1)C1(SCCCS1)C(=O)N2` (stereo not given), the Delta pCa50 in assay [1] is 0.76; in assay [9] it was 0.65; in [10] it was 0.48; in assay [11], 0.12. Half-maximal inhibition in assay [3] (IC50) was put at 260 nM.
As to `CC1SC(=O)NN=C1c1ccc2c(c1)CC(C)(C)C(=O)N2` (stereo not given), the Delta pCa50 in assay [1] was 0.33. In addition, the values for the Change in [6] and in assay [7] were 26% and 24%, respectively.
Consider `CSC1(C)C(=O)Nc2ccc(C3=NNC(=O)SC3)cc21` (stereo not given), for which, in assay [5], the Delta pCa50 was 0.39. The compound further came in with an IC50 in assay [2] of 1200 nM.
Regarding `CC1SC(=O)NN=C1c1ccc2c(c1)C(C)(C)C(=O)N2` (stereo not given), the Delta pCa50 in assay [5] was determined as 0.31; in [12], 0.09; in assay [13], 0.24. For the same compound, the Change in assay [6] is recorded as 73%; in assay [7] it was 8%. In addition, the IC50 in assay [2] is 330 nM.
`CC1SC(=O)NN=C1c1ccc2c(c1)C1(CCCCC1)C(=O)N2` (stereo not given): the Delta pCa50 in assay [1] stood at 0.39. The same compound showed an IC50 in assay [2] of 1300 nM.
